In ChEMBL document CHEMBL4513216, “Probing the Open Global Health Chemical Diversity Library for Multistage-Active Starting Points for Next-Generation Antimalarials” (ACS Infect Dis, 2020):

Test: Toxicity liver stage against HepG2, at 10uM
Assay type: cell-based
Parameters: test concentration 10 uM, cell line HepG2-A16-CD81EGFP
Details: human, HepG2-A16-CD81EGFP cells; read-out: INHIBITION
How it was run: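 Uninfected HepG2-A16-CD81EGFP cells, 3 × 10^3 per well, 1536-well, plated on prespotted compound at 10 μM final, parasite-free screening media added to match infected plates; puromycin 10 μM positive, DMSO 0.5% negative; run in parallel with 48 h PbLuc assay at 37 °C, 5% CO2; viability by CellTiter-Glo luminescence, normalized to controls.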

Row | Structure (SMILES) | cytotoxicity at 10 µM [%]
1 | COCc1cc(C[C@@H]2CC[C@H](O)[C@@H](CNCC(C)C)O2)no1 | 0.847
2 | CC(C)(C)n1ncc2c1NC(=O)CSC2c1ccsc1 (stereo unspecified) | -2.34
3 | Cc1cc(C)nc(N2CCCC(C(=O)Nc3n[nH]c(C(C)C)n3)C2)n1 (stereo unspecified) | 8.04
4 | COCCNC(=O)NCCn1nc(C(F)(F)F)n(C)c1=O | -2.06
5 | CC(C)N1CCc2[nH]nc(C(=O)N3CCCC3C)c2C1 (stereo unspecified) | -6.25
6 | CCOCC1CN(CCOCc2ccccc2)Cc2c1cnn2C (stereo unspecified) | -132
7 | CCc1ccc(NC(=O)N2C[C@H]3CC[C@@]4(N=C(C)N(C)C4=O)[C@H]3C2)cc1 | 11
8 | COCC1CN(C(=O)c2cccn2C)Cc2cnn(C)c21 (stereo unspecified) | 7.43
9 | COc1cc(C(=O)NCC2CCCO2)nc2c(C)cc(F)cc12 (stereo unspecified) | 1.79
10 | COC(=O)c1sccc1S(=O)(=O)NCC1(O)CCOc2ccccc21 (stereo unspecified) | -10.9
11 | CC(=O)N1CCn2c(COCc3csc(C)n3)cnc2C1C (stereo unspecified) | -12.5
12 | CN(C)[C@@H]1CCN(c2ncccn2)[C@H]1Cc1ccccc1 | -9.29
13 | O=C(O)c1cnc(N2CCCC2)nc1COc1ccccc1 | 0.924
14 | CN(C)Cc1cc(C2CCCN(S(=O)(=O)c3cccc(Cl)c3)C2)nn1C (stereo unspecified) | 0.288
15 | CCn1cc(-c2nccnc2C2CCCN(C(C)=O)C2)cn1 (stereo unspecified) | -6.03
16 | c1cc(C2CCCN2CC2CC2)n[nH]1 (stereo unspecified) | -1.75
17 | O=C(NC1CC1)c1cc(C(F)(F)F)cc(C(F)(F)F)n1 | 6
18 | CN(CCOc1ccc(F)cc1)S(=O)(=O)N1CCOCC1 | 7.71
19 | CCOc1nnc(CN2CCC(c3cc4ccccc4[nH]3)CC2)s1 | 20.6
20 | c1cnc(NCCCOC2CCOCC2)nc1 | -2.96
21 | N#CC1(C(=O)N2CCOC(c3ccc(F)cc3)C2)CCCCC1 (stereo unspecified) | 3.85
22 | COCC(=O)Nc1nnc2n(Cc3cccc(OC)c3)[nH]c(C)c1-2 | -11.7
23 | CCC(C)NC(=O)CS(=O)(=O)Cc1ccccc1Cl (stereo unspecified) | 3.79

Row | Structure (SMILES) | cytotoxicity at 10 µM [%]
24 | CNC(=O)Cc1noc(-c2cc3c(s2)CCCC3)n1 | 0.403
25 | CN(C)C(=O)CCCn1ccc(NCc2ccc(C#N)cc2)n1 | 1.92
26 | N#CCCCS(=O)(=O)NC1(c2cccc(Br)c2)CC1 | 2.99
27 | CCCOc1cc(CNC(=O)Nc2ccc(C)cc2)ccn1 | 2.99
28 | N#CC1COCCN1S(=O)(=O)c1ccc2c(c1)CCC2 (stereo unspecified) | 4.53
29 | CCOc1ccc(CC(=O)N(CCC(=O)OC)CC2CCCO2)cc1 (stereo unspecified) | 5.04
30 | O=C(NCC1(c2ccc(F)cc2)CCCC1)N1CCOC(CO)C1 (stereo unspecified) | 0.323
31 | CN(C(=O)c1ccc(NC(=O)c2cc[nH]n2)cc1)C1CCCCC1 | -2.98
32 | Cc1cc(NC(=O)N2CCCC(CO)C2)nn1-c1ccccc1Cl (stereo unspecified) | 8.23
33 | O=c1[nH]nc(SCC2CCCO2)n1C1CC1 (stereo unspecified) | 0.0288
34 | Cc1cc(N2CCc3c(ncn3C)C2)nc(N)n1 | -7.93
35 | Cc1cnc(CN2CCN(C(C)c3nc(C)no3)CC2)cn1 (stereo unspecified) | 1.81
36 | O=C(NCC(c1cccs1)N1CCOCC1)c1ccc(F)cc1Cl (stereo unspecified) | -2.27
37 | CC(C)c1ccc(CS(=O)(=O)CC(=O)NCc2ccccc2F)cc1 | 8.31
38 | Cc1cc(C)n(CC2CN(CC(=O)Nc3cccnc3)CCO2)n1 (stereo unspecified) | -3.1
39 | O=C(c1csc(-c2ncccn2)n1)N1CCN(C2CCCC2)CC1 | 4.87
40 | Cc1cccc(S(=O)(=O)N2CSCC2C(=O)NCC2CC2)c1 (stereo unspecified) | -6.14
41 | CCOc1ccc(CC(=O)Nc2cnccc2SCCCO)cc1 | 7.94
42 | Cc1cccc(-c2noc(CN3CCn4c(nnc4C4CC4)C3)n2)c1 | -9.03
43 | COc1ccc2c(c1)C(=O)N(C)C1(CCN(CC=C(C)C)CC1)N2 | 3.31
44 | CCS(=O)(=O)CC(C)NC(=O)N(C)Cc1cc(Cl)cn1C (stereo unspecified) | -1.04
45 | Cc1n[nH]c(C)c1NC(=O)c1cccc(OCC(F)(F)F)n1 | -6.83
46 | O=C(CNc1cc(F)ccc1OC(F)F)NCC(F)(F)F | -2.79

Row | Structure (SMILES) | cytotoxicity at 10 µM [%]
47 | CC(C)CN1C(=O)C2(CCCC2)NC12CCSCC2 | -135
48 | O=C(c1ccc[nH]1)N(Cc1ccc(O)cc1)CC1CC1 | 8.43
49 | COCCCNC(=O)Cn1nnc(-c2cc3ccccc3o2)n1 | 6.43
50 | COc1ccc(S(=O)(=O)C(C)C(=O)NCCOc2cccc(C)c2)cc1 (stereo unspecified) | -2.24
51 | Cc1c(NC(=O)NC2CCCC2)cccc1C(=O)N1CCSCC1 | 11.8
52 | CCc1nnsc1C(=O)N1CCN(CC(O)C(C)(C)C)CC1 (stereo unspecified) | 0.542
53 | O=C(O)c1csc(S(=O)(=O)N2CCCc3cc(OC(F)F)ccc32)c1 | -9.69
54 | COCCN1CCN(c2ccc(CN(C)C)cn2)CC1 | -7.41
55 | O=C(c1ccccc1O)N1CCN(C(=O)C2CCC2)CC1 | 2.42
56 | c1ccc(CN2CCCC2)c(CNc2cncc3nnnn23)c1 | 0.351
57 | CC(=O)Nc1ccc(C(=O)N2CCSCC2c2ccc(C)o2)cc1 (stereo unspecified) | 11.4
58 | CCCNC(=O)C1CCCN(Cc2ccc(-n3cncn3)c(C)c2)C1 (stereo unspecified) | 8.28
59 | OC(CN1CCOCC1)c1cc(Cl)ccc1Cl (stereo unspecified) | -1.57
60 | COC(C)(C)CC(C)NC(=O)Nc1ccccn1 (stereo unspecified) | 8.19
61 | CC1CCCN1C1CCN(C(=O)c2cccc(-c3ccoc3)c2)CC1 (stereo unspecified) | -9.63
62 | CC(=O)N(C)c1nc(CN2CCOC(Cn3cccn3)C2)cs1 (stereo unspecified) | -12.8
63 | CS(=O)(=O)Cc1cccc(C(=O)NCC2Cc3ccccc3O2)c1 (stereo unspecified) | -16.5
64 | CC(=O)N1CC[C@H]2OCC[C@@H](C(=O)Nc3cccnc3C)[C@H]2C1 | 0.0861
65 | Cn1nccc1C(=O)N1CCOC(Cc2ccc(F)cc2)C1 (stereo unspecified) | 5.08
66 | CC(C)c1nc(CN(C)Cc2ccc(O)c(C(=O)O)c2)cs1 | -4.24
67 | CCC(C)NC(=O)c1coc(COc2cccc(F)c2)n1 (stereo unspecified) | -146
68 | NS(=O)(=O)c1ccc(F)c(C(=O)NCCSc2ccccn2)c1 | -9.11
69 | Cc1ccc(Oc2ncccc2CNC2CCOCC2)cn1 | -3.73

Row | Structure (SMILES) | cytotoxicity at 10 µM [%]
70 | COc1cccc(CN2C[C@H]3CC[C@H]2C3)c1OCCN1CCOCC1 | 0.101
71 | CC(=O)Nc1ccsc1C(=O)Nc1cnc2n1CCCC2 | -4.58
72 | Cc1cc(NCCc2c[nH]cn2)nc(-c2cccnc2)n1 | 2.49
73 | CCN1CCN(C[C@@H]2CN(c3ncccc3C(F)(F)F)C[C@@H]2CO)CC1 | -4.47
74 | Cc1ccc2nc(C(=O)N3CCNC(=O)C3c3cccc(F)c3)cn2c1 (stereo unspecified) | -5.66
75 | Cc1cc(C)c2c(N3CCN(C(=O)N4CCOCC4)CC3)ncnc2n1 | -8.29
76 | CC(C)c1cc(-c2cnn(C)c2C2CC2)c(C#N)c(N)n1 | 28.5
77 | CN1CCN(C(=O)c2ccnc(N3CCOC(C(F)(F)F)C3)c2)CC1 (stereo unspecified) | -11.4
78 | CCc1ccc(CN2CCNC(C(=O)N3CCN(C)CC3)C2)nc1 (stereo unspecified) | 7.68
79 | Cc1cccc2[nH]c(C3CCN(C(=O)c4c[nH]c(=O)[nH]c4=O)CC3)nc12 | 8.59
80 | CCC(=O)N1CCCC(Cn2cc(-c3ccc(F)cc3)nn2)C1 (stereo unspecified) | 2.89
81 | COc1cccc(OCC(=O)N2CCC3(CC2)[C@H](O)C[C@@H]3OC)c1 | 0.866
82 | CC(C)N1CCCC(C(=O)NC(C)(C)c2nnc(N)s2)C1 (stereo unspecified) | -2.4
83 | CS(=O)(=O)N1CCC(Oc2ccc(C(=O)NC3CCCC3)cc2Cl)CC1 | -1.02
84 | CC(=O)N[C@@H]1CN(Cc2ccc(F)cc2F)C[C@H]1c1ccc(C)o1 | 6.39
85 | CC(=O)N1C[C@H](NS(=O)(=O)c2cccc(Cl)c2)[C@@H](C(C)C)C1 | 7.82
86 | CCN1CCN(C(=O)c2cccc(CN3CCOCC3)c2)CC1 | 7.12
87 | Cn1ccnc1C(=O)N1CCCC1c1ccc(C(=O)N2CCOCC2)s1 (stereo unspecified) | -155
88 | CCc1nc(C2CCCN2CC(=O)Nc2cc(C)no2)no1 (stereo unspecified) | -1.68
89 | CCN1N=C(C(=O)N2CCCC(c3nc(C)c(C)s3)C2)CCC1=O (stereo unspecified) | 1.84
90 | Cn1ccnc1COc1ccc(CN2CCC(C(N)=O)CC2)cc1 | -4.47
91 | Cc1nc(C)n(CC2CN(c3ncccc3C#N)CCO2)n1 (stereo unspecified) | -10.1
92 | CNC(=O)NC(=O)C(C)N(C)CCCc1cc(-c2ccccc2)no1 (stereo unspecified) | -11.6

Row | Structure (SMILES) | cytotoxicity at 10 µM [%]
93 | CC(=O)NCCNC(=O)c1sc(-c2ccc(Cl)cc2)nc1C | -7.6
94 | Cc1ccc(N2CCCN(C(=O)CCC3CCCO3)CC2)nn1 (stereo unspecified) | -16.3
95 | Cc1nc(C)n(CC2CCCN(Cc3cccnc3)C2)n1 (stereo unspecified) | -18.7
96 | c1cc(-c2noc(CN3CCn4c(nnc4C4CC4)C3)n2)cs1 | -7.07
97 | Cc1cccc(CNC(=O)N(CCCO)C2CCc3ccccc32)n1 (stereo unspecified) | -10.5
98 | CCOCC(O)CN1CCN(C(=O)C2CCC2)CC1 (stereo unspecified) | -11.8
99 | O=C(Cc1c[nH]c2ccccc12)N1CCC(Nc2ccccc2)CC1 | -12.9
100 | CCc1nc(CN2CCOC(Cn3nc(C)nc3C)C2)no1 (stereo unspecified) | -5.38
101 | CC(C)(C)c1nnc(CN2CCn3c(nnc3C3CC3)C2)o1 | 4.45
102 | O=C(Nc1cnccn1)[C@H]1COC[C@H]2CN(C3CCCC3)C[C@H]21 | -20.4
103 | Cc1occc1C(=O)NCC1OCCc2cn(C)nc21 (stereo unspecified) | 4.33
104 | O=C(Cc1ccsc1)N1CCCC2(COCCN(CC3CC3)C2)C1 (stereo unspecified) | -127
105 | COc1ccc(C(=O)N2CC[C@@H]3[C@H](CC2)N(C)CCS3(=O)=O)cc1 | -117
106 | Cc1csc(CCNCc2cnc3c(c2)c(C)nn3C)n1 | 5.76
107 | CC(C)N(C)Cc1cn2c(n1)CN(Cc1ccsc1)CC2 | -16.1
108 | CN(C)C(=O)NCc1cc2n(n1)CCCN(CC1[C@H]3CNC[C@@H]13)C2 (stereo partly specified) | -5.77
109 | COC(=O)N1C[C@@H]2CC[C@H]1CN(Cc1cscn1)C2 | -9.25
110 | C=c1occc1=C1NN=C2SC(C#N)C(N)=NN21 (stereo unspecified) | 0.331
111 | Cc1oc(C(C)C)cc1C(=O)N1C[C@@H]2CC[C@H]1CN(C(=O)N(C)C)C2 | -119
